Results: article PMC7051832 (ACS chemical biology, 2019)

Key:
[1] = target: E. coli dihydrofolate reductase (ecDHFR) (Escherichia coli, UniProt P0ABQ4); experiment: NMR 15N-HSQC titration of model fragments binding to ecDHFR
How it was run: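 15N-ecDHFR at 100 μM, in bulk buffer (20 mM Tris pH 8.5, 100 mM NaCl, 10 mM DTT, 0.02% azide) or in reverse micelles (52.5 mM 10MAG, 18 mM LDAO, 4.5 mM DTAB, hexanol, pentane; W0 15; 5 mM in water core). Titrated with fragment. 15N-HSQC at 25 °C, 1024 × 64 complex points, 32 scans. Chemical shift perturbations fitted for Kd; error from fitting.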

interleukin-1β (IL-1β) = interleukin-1β (IL-1β) (Homo sapiens, UniProt P01584); experiment: Reverse micelle; assay type: binding; conditions: RM encapsulated IL-1β
Chain of interleukin-1β (IL-1β) (P01584 117-269): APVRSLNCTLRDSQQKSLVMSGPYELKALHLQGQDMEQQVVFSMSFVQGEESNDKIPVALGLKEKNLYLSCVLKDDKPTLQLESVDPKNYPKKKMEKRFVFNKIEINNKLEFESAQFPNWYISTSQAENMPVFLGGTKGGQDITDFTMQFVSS

Chain of E. coli dihydrofolate reductase (ecDHFR) (P0ABQ4 whole entry, the tested form may be a part): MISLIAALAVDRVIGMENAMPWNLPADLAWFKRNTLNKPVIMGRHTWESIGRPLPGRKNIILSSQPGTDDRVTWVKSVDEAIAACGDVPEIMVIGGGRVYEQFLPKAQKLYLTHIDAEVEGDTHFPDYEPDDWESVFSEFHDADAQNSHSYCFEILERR

Row | Structure (SMILES) | Kd ([1]; binding to ecDHFR, natural cofactor, NMR titration) [µM] | degree of saturation of the protein ([1]; same absolute amounts of protein and ligand, both bulk and RM samples) | binding sites on the protein surface (interleukin-1β (IL-1β))
1 | NC(=O)c1ccc[n+]([C@@H]2O[C@H](COP(=O)([O-])OP(=O)(O)OC[C@H]3O[C@@H](n4cnc5c(N)ncnc54)[C@H](OP(=O)(O)O)[C@@H]3O)[C@@H](O)[C@H]2O)c1 [NADP^+] | 9 ± 2 | saturated the enzyme in both bulk and RM samples | –
2 | OCc1ccc2nccn2c1 [imidazo[1,2-a]pyridine-6-ylmethanol] | – | – | bound to multiple sites on the protein surface
